The target in assay [1] is T1, Peroxisome proliferator-activated receptor gamma (Homo sapiens) (UniProt P37231).
T1 sequence (whole entry): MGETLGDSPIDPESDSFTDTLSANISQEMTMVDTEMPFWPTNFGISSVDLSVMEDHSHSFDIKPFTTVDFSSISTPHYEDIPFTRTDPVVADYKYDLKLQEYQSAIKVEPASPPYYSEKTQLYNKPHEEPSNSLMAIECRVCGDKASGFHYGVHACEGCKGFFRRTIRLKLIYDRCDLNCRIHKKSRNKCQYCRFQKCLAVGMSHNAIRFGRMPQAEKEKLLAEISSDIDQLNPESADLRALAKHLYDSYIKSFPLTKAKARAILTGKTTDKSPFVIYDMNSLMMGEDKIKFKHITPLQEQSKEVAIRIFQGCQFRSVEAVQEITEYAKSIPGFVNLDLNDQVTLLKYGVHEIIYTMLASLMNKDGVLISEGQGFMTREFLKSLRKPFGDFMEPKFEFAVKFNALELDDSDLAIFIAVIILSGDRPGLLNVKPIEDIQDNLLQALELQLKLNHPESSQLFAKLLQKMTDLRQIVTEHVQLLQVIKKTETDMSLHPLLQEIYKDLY
Kind of assay: Agonist activity at human PPAR-gamma expressed in HEK293 cells at 30 uM after 18 hrs by luciferase reporter gene assay relative to control. A general note: In a reporter assay the amount or activity of a reporter protein is the signal.

Assay [2] has as its target T1, Peroxisome proliferator-activated receptor gamma (Homo sapiens). Kind of assay: Transactivation of human PPAR-gamma expressed in HEK293 cells after 18 hrs by luciferase reporter gene assay relative to control. It counts as cell-based. A digest of the protocol: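 HEK-293 cells transiently co-transfected by calcium phosphate with full-length human PPARγ expression plasmid (pSG5-PL-hPPAR-gamma1), tk-PPREx3-luc reporter and EGFP internal control. Cells were reseeded and treated for 18 h, with 0.1% DMSO as vehicle. Luciferase was normalized to EGFP fluorescence and expressed as fold induction over vehicle. Means ± SD of three independent experiments, each in quadruplicate.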

The target is the same in assay [3]. Kind of assay: Reduction of pioglitazone-mediated human PPAR-gamma activation expressed in HEK293 cells after 18 hrs by luciferase reporter gene assay. In kind it is cell-based. A digest of the protocol:
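Co-treatment assay in human PPARγ/tk-PPREx3-luc/EGFP-transfected HEK-293 cells. Pioglitazone at varied concentrations was applied with or without 30 μM compound for 18 h, with DMSO vehicle at 0.1%. Luciferase was normalized to EGFP fluorescence and expressed as fold over vehicle. Means ± SD of three independent experiments in quadruplicate.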

The target is the same in assay [4]. Kind of assay: Agonist activity at human PPAR-gamma expressed in HEK293 cells at 30 uM after 18 hrs by luciferase reporter gene assay in presence of T0070907.

The source made the active and inactive calls. The rule behind the calls is not given here.

On to `COc1cc(C2Oc3c(O)cc([C@H]4Oc5cc(O)cc(O)c5C(=O)[C@@H]4O)cc3C2CO)ccc1O` (stereo not given in full), for which the result in assay [1] was inactive.
Still for that read-out and setting: next, `O=C1c2c(O)cc(O)cc2O[C@H](c2ccc(O)c(O)c2)[C@H]1O`: “inactive”; `COc1cc([C@@H]2Oc3cc([C@H]4Oc5cc(O)cc(O)c5C(=O)[C@@H]4O)ccc3O[C@H]2CO)ccc1O`: “inactive”; `COc1cc([C@@H]2[C@H]3CO[C@@]4(O)C(=O)[C@@H]2C=C([C@H]2Oc5cc(O)cc(O)c5C(=O)[C@@H]2O)[C@@H]34)ccc1O`: “inactive”.
On the same count and under the same terms, next, `COc1cc([C@H]2Oc3cc([C@H]4Oc5cc(O)cc(O)c5C(=O)[C@@H]4O)ccc3O[C@@H]2CO)ccc1O`: “inactive”.
Take `COc1cc([C@H]2Oc3ccc([C@H]4Oc5cc(O)cc(O)c5C(=O)[C@@H]4O)cc3O[C@@H]2CO)ccc1O`: the Activity result in assay [2] was “Dose-dependent effect”. Moreover, the fold change (FC) in assay [1] came out at 2.08. The result in assay [3] was Active. In addition, the result in assay [4] was inactive.
Turning to `COc1cc([C@@H]2Oc3ccc([C@H]4Oc5cc(O)cc(O)c5C(=O)[C@@H]4O)cc3O[C@H]2CO)ccc1O`, the outcome in assay [1] was inactive.

These data come from ChEMBL document CHEMBL3232839, “Identification of isosilybin a from milk thistle seeds as an agonist of peroxisome proliferator-activated receptor gamma” (J Nat Prod, 2014).
